Measurements from PubChem BioAssay AID686939 (The Scripps Research Institute Molecular Screening Center, 2013).
In all, about 3,500 compounds went through this assay and about 1,400 (40%) were called active. The set was probably picked from earlier hits. These entries were drawn from the full list. A number with no mark means an inactive call.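 Rule for the calls: active = activation above the solvent-only control well mean plus 3 SD, averaged across control plates (cut at about 5.2% in these data); inactive = the rest.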

Test: nonselective transcriptional activators, VP16 reporter – cell-based, pG5luc, luminescence, high throughput, counter-screen for SMARCA2 (BRM) activator project (AID 686939)
Details: HEK293 GAL4-VP16 pG5luc reporter, luciferase luminescence; at 9.1 µM; hits give high values; scaled: DMSO wells 0%, SAHA wells 100%
How it was run: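 Assay system: 293 cells carrying GAL4-VP16 plus UAS-luciferase reporter; input: 2,500 transfected 293 cells per well; incubation: 24 h compound treatment at 37 °C, 15 min detection incubation; measured by: One-Glo luciferase luminescence; read-out: percent activation scaled between DMSO (0%) and SAHA (100%) control medians; benchmarks: DMSO and SAHA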

SMILES | activation
COc1ccc(C(=O)N/N=c2\oc3ccccc3cc2C(N)=O)cc1 | 2.08%
CCCC(=O)N1c2ccc(-c3csc(N)n3)cc2CC1C (stereo not drawn) | 13.6% (active)
O=C(c1cc(-c2ccc(O)cc2)on1)N1CCOCC1 | 6.96% (active)
O=C(NCc1ccccn1)c1cnc2sccn2c1=O | 2.95%
COc1ccc(OCCCC(=O)NCCc2ccccc2)cc1 | 1.27%
C=CC(=O)OCCOCCOCCOCCOC(=O)C=C | 3.33%
CN(C)CCNC(=O)c1cccc(-c2cnc3c(NC=O)cc(-c4cccc(C(F)(F)F)c4)cn23)c1 | 1.42%
CC(C)(C)NC(=O)C(CCc1ccccc1)n1c(=O)c(-c2ccccc2)nc2ccccc21 (stereo not drawn) | 0.34%
O=C(O)c1ccc(COc2c(F)c(F)cc(F)c2F)o1 | -0.39%
Cc1cc(-c2n[nH]c(=S)n2/N=C/C(Br)=C/c2ccccc2)n[nH]1 | 4.37%
CC(C)C[C@H]1CNC(=O)C(=O)N1C[C@H]1CCCN1C[C@H](Cc1ccc(O)cc1)N1C[C@H](CC(C)C)N(CC2CCCCCC2)C(=O)C1=O | 0.47%
COc1ccc(NC(=O)c2sccc2SCC#N)cc1 | 2.71%
CCN(CC)C(=O)CSc1nnc(-c2cccc(OC)c2)o1 | 2.98%
CCOC(=O)C(C)n1cnc2c(nnn2-c2cccc(OC)c2)c1=O (stereo not drawn) | 4.04%
Cc1nc(-c2nnc(SCC(=O)Nc3cc(C(F)(F)F)cc(C(F)(F)F)c3)n2C)cs1 | -1.04%
CCC1CCC/C1=N\NC(=O)c1ccc(Cl)cc1 (stereo not drawn) | 0.4%
CCOc1cccc2c1OC1(CCCCC1)N1N=C(c3cccnc3)CC21 (stereo not drawn) | 0.45%
Cc1ccc(S(=O)(=O)NC(C)C(=O)NCc2ccc(Cl)cc2)cc1 (stereo not drawn) | -0.12%
Cc1ccc(C(=O)Nc2nc3ccc(Cl)cc3s2)o1 | 7.07% (active)
CC(=O)Oc1ccc(C(=O)Nc2nccs2)cc1 | 5%
COc1ccc(-c2cc3ncccc3cn2)cc1 | 9.76% (active)
CC1(C(=O)NS(=O)(=O)C2CC2)CCCN(C(=O)CSc2ccccc2)C1 (stereo not drawn) | -0.05%
Cn1sc(=O)c2cc(S(=O)(=O)NC3CC3)ccc21 | 1.24%
O=C(Cn1ncc(N2CCCC2)c(Br)c1=O)c1ccc(Cl)cc1 | 5.53% (active)
C=C1C(=O)[C@]23C[C@H]1CCC2[C@@]1(C)C(C[C@@H]3O)[C@](C)(C(=O)O)CC[C@@H]1O (stereo partly drawn) | 1.65%
c1ccc2cc3c(NCCN4CCOCC4)ccnc3cc2c1 | 0.84%

SMILES | activation
CC(C)CCNC(=O)c1ccc2c(Cl)c3c(nc2c1)CCC3 | 9.88% (active)
CC(=O)c1sc(N/N=C\c2ccc(C)cc2)nc1C | 6.19% (active)
Cc1ccccc1C1=N/C(=C/c2cccnc2)C(=O)O1 | 0.55%
O=C(O)c1cccc(N=NN2CCCCCC2)c1 | 13.9% (active)
O=C(Nc1cccc([N+](=O)[O-])c1)N1CCc2ccccc2C1 | 4.55%
Cc1ccc(-c2nc3ccc(Cl)cn3c2Cc2ccccc2)cc1 | 5.49% (active)
Cc1cc(O)c(NC(=O)c2ccc(C)c([N+](=O)[O-])c2)cc1C | 7.82% (active)
Cc1cc(=O)[nH]c(N/N=C/c2ccc3c(c2)OCCO3)n1 | 3.2%
CC(C)(C)c1ccc(NC(=O)NCc2ccco2)cc1 | 0.6%
COC(=O)C1C(=O)c2c([nH]c(C(=O)OCCSC)c2C)CC1C (stereo not drawn) | 11.8% (active)
COc1ccc(CC2c3cc(OC)c(OC)cc3CC[N+]2(C)CCC(=O)OCCCCCOC(=O)CC[N+]2(C)CCc3cc(OC)c(OC)cc3C2Cc2ccc(OC)c(OC)c2)cc1OC (stereo not drawn) | 1.23%
FC(F)(F)c1cccc(-c2nc3ccccc3n2C(c2ccccc2)c2nc3ccccc3[nH]2)c1 (stereo not drawn) | 4.89%
Cn1cc(/C=C/C(=O)N2CCCC(C(=O)c3ccc(C(F)(F)F)cc3)C2)cn1 (stereo not drawn) | 0.52%
CCOC(=O)Nc1ccc(NC(=O)OCC)cc1 | 2.67%
Cc1ccc(NC(=O)c2cnc(SCC(=O)NCC3CCCO3)n(C)c2=O)cc1 (stereo not drawn) | 3.55%
O=C(CCCCCn1c(=S)[nH]c2ccsc2c1=O)NC1CCCCC1 | -0.19%
O=C1/C(=C\c2ccc([N+](=O)[O-])cc2)CS(=O)(=O)C/C1=C/c1ccc([N+](=O)[O-])cc1 | -4.02%
Cc1ccc(-n2c(SCC(=O)N3CCC(C(=O)O)CC3)nc3ccccc3c2=O)cc1C | 4.53%
CN(C)c1nc(=Nc2cccc(Cl)c2)ss1 | 1.47%
Cc1noc(C)c1/C=N/Nc1ccc2ccccc2n1 | 11.4% (active)
CN(C)C(CNC(=O)c1ccc(OCc2cn3ccccc3n2)cc1)c1ccco1 (stereo not drawn) | 3.42%
Fc1ccc(/C=N/Nc2nc(-c3cccnc3)nc3ccccc23)cc1 | 8.57% (active)
COc1ccc(N=C(C)c2sc3ccccc3c2O)cc1 | 6.57% (active)
CCc1cc2c(=O)c(-c3ccon3)c(N)oc2cc1OC | 5.65% (active)
COc1cc(CN2CCC(C(N)=O)CC2)ccc1OCc1ccccc1 | 8.4% (active)
O=C(Nc1ccc2nccnc2c1)c1ccco1 | 6.58% (active)

SMILES | activation
CC(C)Cc1nnc(NC(=O)CCNC(=O)c2ccccc2Cl)s1 | -0.47%
Cn1c(-c2ccc(F)cc2)cc2onc(-c3ccccc3Cl)c2c1=O | 9.37% (active)
COCC1CCN(C(=O)C2CCC(=O)N(Cc3cccc(C(F)(F)F)c3)C2)CC1 (stereo not drawn) | 1.34%
COC(=O)c1ccc(NCc2cc(O)ccc2O)cc1 | 5.14% (active)
CCc1ccc(NC2Nc3cc(C)nn3S2)cc1 (stereo not drawn) | 6.27% (active)
O=C(C1CCC1)N1CCN(S(=O)(=O)c2ccc([N+](=O)[O-])cc2)CC1 | 0.6%
CCNC(=S)N1CCN(c2ncccn2)CC1 | -0.27%
O=C(Nc1cc(=O)[nH]c2ncnn12)c1ccccc1Cl | 0.46%
Cc1ccc(Nc2nc(Cl)c(C=O)s2)cc1 | 3.07%
O=C(CCCc1ccccc1)NCc1ccccc1 | 2.83%
CCCn1nc(C(=O)Nc2ccc3nc(C)sc3c2)c2ccccc2c1=O | -0.78%
CCOC(=O)c1c(C)[nH]c(C2=NNC(=NC(C)COC)SC2)c1C (stereo not drawn) | 8.27% (active)
Cc1cc2oc3ccc(NCCC4CCCN4C)cc3c(=O)c2cc1C (stereo not drawn) | 6.3% (active)
Oc1cccc2ccc(/C=C/c3ccc(Br)s3)nc12 | 8.85% (active)
COc1c(O)cc2oc(-c3ccc(O)c(O)c3)cc(=O)c2c1O | 12.4% (active)
C1=C(CCNc2ncnc3c2cnn3-c2ccccc2)CCCC1 | 14.9% (active)
CCCCNC(=O)C1CCC(CNS(=O)(=O)c2ccc(NC(C)=O)cc2)CC1 (stereo not drawn) | 0.63%
O=C(Nc1ccc2c(c1)CCC2)c1ccc(Br)s1 | 5.57% (active)
CCCOc1ccc(-c2nc(N)n[nH]2)cc1 | 6.36% (active)
Cc1noc(C)c1S(=O)(=O)N(C)C[C@H]1Oc2c(NC(=O)Nc3ccc4c(c3)OCO4)cccc2C(=O)N([C@H](C)CO)C[C@@H]1C | 0.03%
COc1ccc(S(=O)(=O)NC(C)C(=O)N2CCCCCC2)cc1 (stereo not drawn) | -0.22%
Cc1cccc(CSc2ccc(-c3cccs3)nn2)c1 | 3.46%
O=C(CSc1nc2ccccc2[nH]1)c1cccs1 | 13.1% (active)
CCN(CC)CCNC(=O)c1ccc(NC(=O)c2cc(-c3ccncc3)nc3ccccc23)cc1 | 1.61%
Cc1ccc(NC(=O)c2cc3ccccc3o2)cc1 | 4.91%
Cc1ccc(-c2nc3ccc(Br)cn3c2Cc2ccccc2C(F)(F)F)cc1 | 7.09% (active)

SMILES | activation
O=C(NC1CCCC1)C(=O)c1c[nH]c2ccccc12 | 6.44% (active)
Fc1ccc(CNc2nc3ccccc3n3nnnc23)cc1 | 2.47%
Cc1ccc(C(=O)NNC(=O)c2cccs2)cc1 | 6.36% (active)
Cn1cccc1/C=N/NC(=O)c1ccc(OC(F)(F)C(F)F)cc1 | 3.99%
CCCCCCOC(=O)NCC(O)c1ccccc1 (stereo not drawn) | 9.46% (active)
COc1ccc(Cn2c(C)c(C)c(C#N)c2NC(=O)Nc2ccc(F)cc2)cc1 | -0.19%
Cc1cc(-n2cnc(-c3cn(C)nc3C)n2)no1 | 2.79%
C/C(CC(=O)NC(C)(C)C)=N\NC(=O)c1ccco1 | 1.25%
Cc1ccsc1C(=O)N/N=C/c1ccc([N+](=O)[O-])cc1 | 14.2% (active)
O=C(Nc1ccc(NC(=O)c2cccs2)cn1)c1ccco1 | 11.6% (active)
CN1CCN(CCCNC(=O)c2ccc(/C=C3\Oc4ccccc4N(Cc4ccc(Cl)cc4)C3=O)cc2)CC1 | 2.16%
CC(C)(C)C(=O)CSc1nc2ccccc2o1 | 5.87% (active)
CC(C)c1ccc(NC(=S)NC2CC3C=CC2C3)cc1 (stereo not drawn) | 8.15% (active)
Cc1ccc(O)c(CNc2nc3ccccc3n2C)c1 | 1.49%
CN(C)CCNC(=O)c1ccc(Cl)c2cc3ccccc3nc12 | 10.7% (active)
COc1ccc(-c2csc(Cc3nc(O)cs3)n2)cc1 | 19.6% (active)
CC(=O)Nc1cc(-c2ccc(N3CCN(C)CC3)cc2)cn2c(-c3ccc(F)cc3)cnc12 | 1.59%
CCC(=O)Nc1ccc2nn(-c3ccc(F)cc3)nc2c1 | 7.66% (active)
COc1ccccc1C1=Nc2cccc3cccc(c23)N1 | 2.12%
Cc1ccnc(Nc2nc3ccccc3s2)n1 | 3.74%
Cc1cc(C(=O)NNC(=S)Nc2ccccc2C)cs1 | 8.68% (active)
CCN(CC)C(=O)c1sc2nc(-c3ccccc3)ccc2c1N | 11.2% (active)
Cc1ccsc1-c1nc(CSCC(=O)NCCN2CCCC2)c(C)o1 | 0.41%
O=C(NCC1CCCO1)c1cc2c(s1)CCCC2 (stereo not drawn) | 10.9% (active)
COc1ccc2nc(/N=C(\N)NC(=O)Nc3ccccc3)nc(C)c2c1 | -0.04%
